Assay [1] has as its target T1, P2Y purinoceptor 6 (Rattus norvegicus, UniProt Q63371). The assay can be described thus: (§1) Agonist activity at rat P2Y purinoceptor 6 expressed in human 1321N1 cells assessed as increase in intracellular calcium concentration by spectrofluorimetry. The method, boiled down: (§2)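 1321N1 astrocytoma cells lacking endogenous P2Y receptors, stably transfected with turkey P2Y1, human P2Y2, human P2Y4 or rat P2Y6, grown in DMEM with 5% FBS, penicillin/streptomycin and 500 µg/mL G-418. Fura-2-loaded cell suspensions were exposed at 37 °C in 10 mM Hepes-buffered saline, pH 7.4, with 1 mM CaCl2 and 1 mM MgCl2. Peak [Ca2+]i rise by dual-excitation spectrofluorometry across concentrations; EC50 from curve fits; three experiments on separate days per subtype.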
Background: A change in cytosolic calcium serves as a functional read-out for many receptors and channels.

Assay [2] concerns the target T1, P2Y purinoceptor 6. The assay is described as §1. Put shortly:
as §2
This is another data set of the same source.

For assay [3], the target named is T2, P2Y purinoceptor 4 (Homo sapiens, UniProt P51582). Put plainly: (§3) Agonist activity at human P2Y purinoceptor 4 expressed in human 1321N1 cells assessed as increase in intracellular calcium concentration by spectrofluorimetry. Put shortly:
(§4)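 1321N1 astrocytoma cells (no endogenous P2Y receptors) stably expressing hP2Y4, grown in DMEM with 5% FBS, penicillin/streptomycin and 500 μg/mL G-418. Fura-2-loaded cell suspensions; compounds applied at various concentrations, 37 °C, 10 mM Hepes-buffered saline pH 7.4 with 1 mM CaCl2/MgCl2. Peak [Ca2+]i rise by dual-excitation fluorometry gives EC50; UTP reference agonist; three experiments on separate days.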

The target in assay [4] is T2, P2Y purinoceptor 4. The description is as §3. The method, boiled down:
as §4
This is another data set of the same source.

Assay [5] concerns the target T3, P2Y purinoceptor 1 (Meleagris gallopavo, UniProt P49652). Put plainly: (§5) Agonist activity at turkey P2Y purinoceptor 1 expressed in human 1321N1 cells assessed as increase in intracellular calcium concentration by spectrofluorimetry.
The target of assay [6] is T3, P2Y purinoceptor 1. The description is as §5. Put shortly: as §2
The source holds these as a separate data set.

Assay [7] concerns the target T4, P2Y purinoceptor 2 (Homo sapiens, UniProt P41231). Put plainly: (§6) Agonist activity at human P2Y purinoceptor 2 expressed in human 1321N1 cells assessed as increase in intracellular calcium concentration by spectrofluorimetry. Put shortly: as §2
In assay [8] the target is T4, P2Y purinoceptor 2. The description is as §6. The source holds these as a separate data set.

T3 sequence (P49652 whole entry): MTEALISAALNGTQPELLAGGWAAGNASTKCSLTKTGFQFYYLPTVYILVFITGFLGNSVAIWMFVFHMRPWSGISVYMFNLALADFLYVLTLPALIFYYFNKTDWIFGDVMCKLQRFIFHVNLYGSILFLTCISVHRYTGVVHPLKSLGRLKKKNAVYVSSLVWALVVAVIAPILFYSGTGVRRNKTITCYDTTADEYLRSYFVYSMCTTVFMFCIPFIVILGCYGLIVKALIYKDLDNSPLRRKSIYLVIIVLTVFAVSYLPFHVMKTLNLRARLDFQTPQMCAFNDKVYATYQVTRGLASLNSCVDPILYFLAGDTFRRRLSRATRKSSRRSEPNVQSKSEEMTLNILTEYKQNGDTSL
T1 sequence (Q63371 whole entry): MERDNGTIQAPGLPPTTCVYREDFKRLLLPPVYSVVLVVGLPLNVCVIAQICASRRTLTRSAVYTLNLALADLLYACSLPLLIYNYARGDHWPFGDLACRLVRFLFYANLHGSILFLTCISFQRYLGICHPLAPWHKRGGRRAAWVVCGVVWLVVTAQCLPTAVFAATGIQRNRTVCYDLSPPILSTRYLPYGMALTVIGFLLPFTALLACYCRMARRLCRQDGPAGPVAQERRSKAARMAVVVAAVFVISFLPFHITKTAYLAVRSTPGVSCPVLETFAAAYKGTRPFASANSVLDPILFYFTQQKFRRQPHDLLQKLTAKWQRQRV
T4 sequence (P41231 whole entry): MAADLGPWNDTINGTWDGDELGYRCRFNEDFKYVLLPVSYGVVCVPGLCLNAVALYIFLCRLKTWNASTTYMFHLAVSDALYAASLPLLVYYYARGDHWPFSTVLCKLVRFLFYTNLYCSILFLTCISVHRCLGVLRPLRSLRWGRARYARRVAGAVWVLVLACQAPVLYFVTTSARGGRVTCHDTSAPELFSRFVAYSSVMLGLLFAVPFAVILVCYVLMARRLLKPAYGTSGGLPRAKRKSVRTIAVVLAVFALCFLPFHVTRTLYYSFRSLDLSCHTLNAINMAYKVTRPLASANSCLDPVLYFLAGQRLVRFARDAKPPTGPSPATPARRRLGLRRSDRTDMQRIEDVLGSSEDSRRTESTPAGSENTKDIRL
T2 sequence (P51582 whole entry): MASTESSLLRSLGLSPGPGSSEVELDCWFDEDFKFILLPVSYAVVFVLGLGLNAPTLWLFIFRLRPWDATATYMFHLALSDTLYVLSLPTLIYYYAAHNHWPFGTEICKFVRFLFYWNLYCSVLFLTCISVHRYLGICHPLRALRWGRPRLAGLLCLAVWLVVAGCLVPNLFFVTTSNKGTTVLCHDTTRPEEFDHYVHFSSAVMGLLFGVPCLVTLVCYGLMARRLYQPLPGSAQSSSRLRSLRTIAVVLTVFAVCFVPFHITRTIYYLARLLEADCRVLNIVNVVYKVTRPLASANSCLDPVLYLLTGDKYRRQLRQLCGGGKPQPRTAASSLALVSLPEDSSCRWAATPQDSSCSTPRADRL

By EC50 is commonly meant the midpoint of the concentration-response curve. For `BP(=O)(OC[C@H]1O[C@@H](n2ccc(=O)[nH]c2=O)[C@H](O)[C@@H]1O)OP(=O)(O)OP(=O)(O)OC[C@H]1O[C@@H](n2ccc(=O)[nH]c2=O)[C@H](O)[C@@H]1O` (some centres undefined), the EC50 at P2Y purinoceptor 6 [1] and on P2Y purinoceptor 6 [2] was 720 nM each time.

Take `BP(=O)(OC[C@H]1O[C@@H](n2ccc(=O)[nH]c2=O)[C@H](O)[C@@H]1O)OP(=O)(O)OP(=O)(O)OP(=O)(O)OC[C@H]1O[C@@H](n2ccc(=O)[nH]c2=O)[C@H](O)[C@@H]1O` (some centres undefined): the EC50 at P2Y purinoceptor 6 [1] came to 36100 nM; on P2Y purinoceptor 6 [2], 36100 nM; at P2Y purinoceptor 4 [3], 9400 nM; at P2Y purinoceptor 4 [4], 9400 nM.

As to `BP(=O)(OP(=O)(O)OC[C@H]1O[C@@H](n2cnc3c(N)ncnc32)[C@H](O)[C@@H]1O)OP(=O)(O)OP(=O)(O)OC[C@H]1O[C@@H](n2cnc3c(N)ncnc32)[C@H](O)[C@@H]1O` (some centres undefined), the 50% effective concentration (EC50) on P2Y purinoceptor 1 [5] and at P2Y purinoceptor 1 [6] was 3000 nM each time.

Turning to `BP(=O)(OP(=O)(O)OC[C@H]1O[C@@H](n2cnc3c(N)ncnc32)[C@H](O)[C@@H]1O)OP(=O)(O)OP(=O)(O)OC[C@H]1O[C@@H](n2ccc(=O)[nH]c2=O)[C@H](O)[C@@H]1O` (some centres undefined), the EC50 on P2Y purinoceptor 6 [1] came out at 1290 nM; at P2Y purinoceptor 6 [2], 1290 nM; on P2Y purinoceptor 1 [5], 6900 nM; at P2Y purinoceptor 2 [7], 64200 nM.

With `BP(=O)(OP(=O)(O)OC[C@H]1O[C@@H](n2ccc(=O)[nH]c2=O)[C@H](O)[C@@H]1O)OP(=O)(O)OP(=O)(O)OC[C@H]1O[C@@H](n2cnc3c(N)ncnc32)[C@H](O)[C@@H]1O` (some centres undefined), the EC50 on P2Y purinoceptor 6 [1] stood at 20900 nM; at P2Y purinoceptor 6 [2], 20900 nM; on P2Y purinoceptor 1 [5] it was 500 nM; at P2Y purinoceptor 1 [6], 500 nM.

For `BP(=O)(OC[C@H]1O[C@@H](n2cnc3c(N)ncnc32)[C@H](O)[C@@H]1O)OP(=O)(O)OP(=O)(O)OC[C@H]1O[C@@H](n2cnc3c(N)ncnc32)[C@H](O)[C@@H]1O` (some centres undefined), the concentration giving a half-maximal response (EC50) at P2Y purinoceptor 1 [5] and on P2Y purinoceptor 1 [6] was 800 nM throughout.

With `BP(=O)(OC[C@H]1O[C@@H](n2cnc3c(N)ncnc32)[C@H](O)[C@@H]1O)OP(=O)(O)OP(=O)(O)OP(=O)(O)OC[C@H]1O[C@@H](n2cnc3c(N)ncnc32)[C@H](O)[C@@H]1O` (some centres undefined), the 50% effective concentration (EC50) on P2Y purinoceptor 2 [8] came out at 25900 nM; on P2Y purinoceptor 1 [5] it was 1480 nM; on P2Y purinoceptor 2 [7], 25900 nM; on P2Y purinoceptor 1 [6], 1480 nM.

`BP(=O)(OP(=O)(O)OC[C@H]1O[C@@H](n2ccc(=O)[nH]c2=O)[C@H](O)[C@@H]1O)OP(=O)(O)OP(=O)(O)OC[C@H]1O[C@@H](n2ccc(=O)[nH]c2=O)[C@H](O)[C@@H]1O` (some centres undefined): the EC50 at P2Y purinoceptor 6 [1] and on P2Y purinoceptor 6 [2] was 1930 nM throughout.

The values are drawn from BindingDB's records for doi:10.1021/jm2013198 (Bar-Ilan University, 2012).
